Results from PubChem BioAssay.
Activity calls are given as the source filed them.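 Rule for the calls, unless noted: active = viability at or below 30% in both replicate assays; inconclusive = viability at or below 30% in just one of the two assays; inactive = the rest.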

Assays:
[1] = reducers of endogenous Her2 protein level, primary screen, SKBR3 breast tumor cells, AlphaScreen, ATP viability (AID 461;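 active = Her2 level under about 52% in both replicate screens, with viability over 70% of control, limit read from the data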;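 for Her2 level: lower value means less Her2 protein in the cells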;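 for viability: percent of carrier control wells set as 100% viability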); details: 18-24 h, measured here: SKBR3 viability, ATP luminescence, at 10 µM
[2] = target: Receptor tyrosine-protein kinase erbB-2 (Homo sapiens) (UniProt P04626); assay: as above; details: 18-24 h, at 10 µM, stronger effect = lower value
[3] = SK-BR-3 cell growth inhibitors, pilot screen, 24 h, human (AID 572;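 active = viability at or below 10% of carrier control in both of two separate runs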;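 note: compound exposure lasted between 18 and 24 h rather than exactly 24 h; 100% = carrier-treated control wells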); details: SK-BR-3 viability, CellTiter-Glo luminescence, at 10 µM, stronger effect = lower value
[4] = HUVEC growth inhibition – cell-based, human, primary screen (AID 575); details: HUVEC proliferation, CellTiter-Glo luminescence, 72 h; at 10 µM; stronger effect = lower value;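 note: 100% = median of untreated cell wells with 0.1% DMSO on each plate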
Procedure, shortened: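 Test system – primary HUVEC, no more than 12 passages · Dosing – one dose, 10 µM final, 0.1% DMSO · Times – 72 h treatment at 37 °C · Measured by – ATP-based CellTiter-Glo luminescent read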

[5] = growth inhibitors of H69AR lung tumor, primary screen, human, duplicate replicates (AID 580;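 active = viability at or under a set limit in both replicates, limit being median viability minus 3 SD, cut at about 48% in these data, passing the limit was not always enough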;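 note: 100% = mean luminescence of untreated wells and 0% = no signal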); details: H69AR lung tumor cells viability, ATP luminescence, 72 h; at 10 µM; stronger effect = lower value
[6] = reversal of MRP1-mediated doxorubicin resistance, pilot screen, H69AR cells, doxorubicin co-treatment (AID 601;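 active = viability loss from added drug above about 55%, and viability with drug at most 40%, in both replicates, limit read from the data, passing the limit was not always enough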); details: CellTiter-Glo, 72 h, at 10 µM; for differential viability (reversal): stronger effect = higher value
[7] = 384-well plate pilot, post-Golgi transport modulator project, inhibition of yeast transport mutant growth (AID 636; in the data active = inhibition above about 31%); details: absorbance 615 nm, about 18 h, stronger effect = higher value
[8] = growth suppression of yeast trafficking mutant, preliminary HTS, modulators of trafficking downstream of Golgi apparatus project, 1536-format plate, OD 615 nm (AID 637; in the data active = inhibition above about 30%); details: yeast transport mutant growth, absorbance 615 nm, 18 h; stronger effect = higher value
[9] = H69AR cells + 2 uM doxorubicin, measured here: viability with 2 uM doxorubicin, stronger effect = lower value
[10] = H69AR cells, compound alone cytotoxicity

Receptor tyrosine-protein kinase erbB-2 (Homo sapiens), sequence (P04626 whole entry, looked up): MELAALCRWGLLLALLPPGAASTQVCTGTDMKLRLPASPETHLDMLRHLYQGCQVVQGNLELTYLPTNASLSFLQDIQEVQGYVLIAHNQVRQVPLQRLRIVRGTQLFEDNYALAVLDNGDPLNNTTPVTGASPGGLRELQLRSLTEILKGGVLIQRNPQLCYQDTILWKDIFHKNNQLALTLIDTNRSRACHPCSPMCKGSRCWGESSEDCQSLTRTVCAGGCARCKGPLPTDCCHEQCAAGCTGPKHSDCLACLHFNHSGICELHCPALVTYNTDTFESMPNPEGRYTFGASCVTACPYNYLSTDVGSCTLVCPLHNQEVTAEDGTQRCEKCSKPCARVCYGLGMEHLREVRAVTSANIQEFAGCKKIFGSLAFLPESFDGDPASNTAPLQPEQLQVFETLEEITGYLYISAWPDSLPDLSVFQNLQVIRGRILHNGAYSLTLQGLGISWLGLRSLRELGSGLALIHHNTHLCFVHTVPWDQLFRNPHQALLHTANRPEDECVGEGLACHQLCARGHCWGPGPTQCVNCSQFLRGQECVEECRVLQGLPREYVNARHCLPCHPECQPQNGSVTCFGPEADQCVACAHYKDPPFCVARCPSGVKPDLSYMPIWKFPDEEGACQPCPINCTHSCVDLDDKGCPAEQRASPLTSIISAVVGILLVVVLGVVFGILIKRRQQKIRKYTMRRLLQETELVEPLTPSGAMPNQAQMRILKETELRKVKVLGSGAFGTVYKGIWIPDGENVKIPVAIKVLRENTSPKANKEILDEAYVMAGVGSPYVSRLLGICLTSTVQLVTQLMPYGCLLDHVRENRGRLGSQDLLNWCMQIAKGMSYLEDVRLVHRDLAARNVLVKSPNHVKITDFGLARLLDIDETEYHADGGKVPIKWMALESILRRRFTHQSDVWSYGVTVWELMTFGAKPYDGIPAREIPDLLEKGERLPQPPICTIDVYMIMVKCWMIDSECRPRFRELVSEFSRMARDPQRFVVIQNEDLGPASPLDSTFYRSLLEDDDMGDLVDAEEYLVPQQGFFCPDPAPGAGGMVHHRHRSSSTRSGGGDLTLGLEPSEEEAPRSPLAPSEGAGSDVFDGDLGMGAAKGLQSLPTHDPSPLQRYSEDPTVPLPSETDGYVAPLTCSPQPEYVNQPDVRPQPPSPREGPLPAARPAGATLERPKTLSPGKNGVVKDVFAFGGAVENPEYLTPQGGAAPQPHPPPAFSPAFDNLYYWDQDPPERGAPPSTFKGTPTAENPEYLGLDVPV

| Compound | viability [1] [%] | Her2 level [2] | viability [3] | viability [4] | viability [5] | differential viability (reversal) ([6]; H69AR cells + 2 uM doxorubicin) | viability [6, 9] [%] | viability [6, 10] [%] | inhibition [7] | inhibition [8] |
| --- | --- | --- | --- | --- | --- | --- | --- | --- | --- | --- |
| Cc1cc(C)n2nc3nc(N4CCCCC4)nc(-c4ccco4)c3c2n1 | 81.5 | 81% (inactive) | 81.5% (inactive) | 79.5% (inactive) | 80.2% (inactive) | -2.63% (inactive) | 82.8 | 80.2 | -4.53% (inactive) | -5.16% (inactive) |
| Cn1c(=O)n(C)c2cc(CNc3ccc(N4CCOCC4)c(C(=O)O)c3)ccc21 | 107 | 89.5% (inactive) | 107% (inactive) | 113% (inactive) | 89.6% (inactive) | -2.67% (inactive) | 92.2 | 89.6 | -3.33% (inactive) | 0.49% (inactive) |
| Cc1nc(NS(=O)(=O)c2ccccc2)sc1NC(=O)OC(C)C | 97 | 106% (inactive) | 97% (inactive) | 90.3% (inactive) | 99.9% (inactive) | 1.17% (inactive) | 98.7 | 99.9 | -3.29% (inactive) | -12.5% (inactive) |
| COC(=O)c1cc(NC(=O)C2CC=CCC2C(=O)O)cc(C(=O)OC)c1 (stereo not given) | 97.5 | 86.5% (inactive) | 97.5% (inactive) | 104% (inactive) | 109% (inactive) | 15.8% (inactive) | 92.7 | 109 | -4.8% (inactive) | -1.94% (inactive) |
| COc1ccccc1N1CCN(C(=O)C2CCCO2)CC1 (stereo not given) | 98.5 | 92.5% (inactive) | 98.5% (inactive) | 90% (inactive) | 97.5% (inactive) | -0.265% (inactive) | 97.8 | 97.5 | -1.69% (inactive) | 1.8% (inactive) |
| Cn1c(SC/C=C/c2ccccc2)nnc1-c1cnccn1 | 80.5 | 102% (inactive) | 80.5% (inactive) | 114% (inactive) | 94.3% (inactive) | 10.3% (inactive) | 84 | 94.3 | 2.27% (inactive) | -5.48% (inactive) |
| Cc1cc(C)nc(N2CCC(C(=O)NC3CCCCCC3)CC2)n1 | 92.5 | 99% (inactive) | 92.5% (inactive) | 111% (inactive) | 96.1% (inactive) | 1.6% (inactive) | 94.5 | 96.1 | -4.8% (inactive) | 1.13% (inactive) |
| O=C(NCCO)c1scc2c1OCCO2 | 104 | 92% (inactive) | 104% (inactive) | 91.8% (inactive) | 93.6% (inactive) | -7.95% (inactive) | 102 | 93.6 | -5.73% (inactive) | -1.8% (inactive) |
| O=C(Cn1cnc2ccccc2c1=O)NCCC(=O)N1CCN(Cc2ccccc2)CC1 | 89 | 90% (inactive) | 89% (inactive) | 98.6% (inactive) | 89.8% (inactive) | 4.66% (inactive) | 85.2 | 89.8 | 0.52% (inactive) | 0.98% (inactive) |
| NC(=O)c1c(NC(=O)CSc2nnc(-c3ccco3)n2-c2ccccc2)sc2c1CCC2 | 76 | 68% (inactive) | 76% (inactive) | 56.5% (inactive) | 28.9% (active) | -37.9% (inactive) | 66.8 | 28.9 | -4% (inactive) | 35.7% (active) |
| Clc1ccc(OCc2nc(-c3ccccn3)no2)c(Br)c1 | 82.5 | 92.5% (inactive) | 82.5% (inactive) | 55.6% (inactive) | 102% (inactive) | 3.96% (inactive) | 98.4 | 102 | -0.26% (inactive) | -8.67% (inactive) |
| COCCOC(=O)c1c(C)oc2ccc(NS(=O)(=O)c3ccc(F)cc3)cc12 | 85.5 | 90.5% (inactive) | 85.5% (inactive) | 93% (inactive) | 90.5% (inactive) | -4.71% (inactive) | 95.2 | 90.5 | -2.43% (inactive) | 2.7% (inactive) |
| Cc1ccc(S(=O)(=O)n2nc(OC(=O)c3ccco3)cc2N)cc1 | 92.5 | 106% (inactive) | 92.5% (inactive) | 96.4% (inactive) | 88.8% (inactive) | 4.73% (inactive) | 84 | 88.8 | -6.32% (inactive) | -1.45% (inactive) |
| O=C(CN1CCOCC1)N1CCN(C(=O)CN2CCOCC2)CC1 | 102 | 99.5% (inactive) | 102% (inactive) | 93.7% (inactive) | 104% (inactive) | 15.6% (inactive) | 88.9 | 104 | -3.73% (inactive) | 1.97% (inactive) |
| COc1ccc(CC(=O)OCC(=O)NC(=O)NC2CCCCC2)cc1 | 96.5 | 94% (inactive) | 96.5% (inactive) | 100% (inactive) | 92.4% (inactive) | -0.595% (inactive) | 93 | 92.4 | -5.13% (inactive) | -0.73% (inactive) |
| Cc1nn(C(=O)c2cc3sccc3[nH]2)c(C)c1C | 95 | 104% (inactive) | 95% (inactive) | 74.1% (inactive) | 106% (inactive) | 2.57% (inactive) | 103 | 106 | -4.47% (inactive) | -4.83% (inactive) |
| Cc1ccc(NC(=O)C2CC=CCC2C(=O)N2CCCCC2)cc1 (stereo not given) | 71 | 76.5% (inactive) | 71% (inactive) | 95.7% (inactive) | 95.7% (inactive) | 12.5% (inactive) | 83.2 | 95.7 | -5.54% (inactive) | -1.31% (inactive) |
| COc1ccc(-c2cc(C(F)(F)F)nc(SCCC(=O)N3CCOCC3)n2)cc1 | 116 | 90.5% (inactive) | 116% (inactive) | 94.1% (inactive) | 90% (inactive) | 3.6% (inactive) | 86.4 | 90 | -1.71% (inactive) | 2.46% (inactive) |
| COc1ccc(NCc2nnc(SCC(=O)Nc3cc(C)cc(C)c3)o2)cc1 | 112 | 90.5% (inactive) | 112% (inactive) | 70% (inactive) | 81.9% (inactive) | -3.66% (inactive) | 85.6 | 81.9 | -6.53% (inactive) | -1.64% (inactive) |
| Cc1cc(C)n(CCCNC(=O)c2ccc3c(c2)NC(=O)CS3)n1 | 104 | 80.5% (inactive) | 104% (inactive) | 91.8% (inactive) | 89.7% (inactive) | 3.36% (inactive) | 86.3 | 89.7 | -5.6% (inactive) | -1.48% (inactive) |
| COC(=O)c1cccc(S(=O)(=O)N2CCN(c3nc4ccccc4s3)CC2)c1 | 83 | 92.5% (inactive) | 83% (inactive) | 87.8% (inactive) | 81% (inactive) | 8.71% (inactive) | 72.3 | 81 | 0.67% (inactive) | -2.42% (inactive) |
| Cc1cc(C(=O)OCC(=O)N2c3ccccc3CC2C)c(C)o1 (stereo not given) | 90.5 | 86.5% (inactive) | 90.5% (inactive) | 101% (inactive) | 100% (inactive) | 9.63% (inactive) | 90.8 | 100 | -4.05% (inactive) | -4.75% (inactive) |
| CCCn1c(NCc2ccc3c(c2)OCO3)nc2ccccc21 | 94 | 85% (inactive) | 94% (inactive) | 80.1% (inactive) | 97.2% (inactive) | 12.3% (inactive) | 84.9 | 97.2 | -5.6% (inactive) | -1.13% (inactive) |
| COc1cc(OC)cc(-c2nnc(Nc3nc4c(F)cccc4s3)o2)c1 | 95.5 | 74% (inactive) | 95.5% (inactive) | 5.89% (active) | 69.4% (inactive) | -17.9% (inactive) | 87.3 | 69.4 | -5.07% (inactive) | 13.4% (inactive) |
| NC(=O)c1cccc(S(=O)(=O)N2CCCCC2)c1 | 99 | 96% (inactive) | 99% (inactive) | 96.9% (inactive) | 106% (inactive) | 9.71% (inactive) | 96.5 | 106 | -7.84% (inactive) | 2.62% (inactive) |
| CCOc1ccccc1NC(=O)CCN1CCN(S(=O)(=O)c2ccc(Br)cc2)CC1 | 119 | 87.5% (inactive) | 119% (inactive) | 100% (inactive) | 86.9% (inactive) | 11.2% (inactive) | 75.7 | 86.9 | -6.8% (inactive) | 1.13% (inactive) |
| Cc1ccnc(NC(=O)CCC(=O)N(CC(=O)NC(C)(C)C)C2CCCC2)c1 | 108 | 99.5% (inactive) | 108% (inactive) | 92.7% (inactive) | 93.2% (inactive) | 0.62% (inactive) | 92.6 | 93.2 | -4.94% (inactive) | 5.56% (inactive) |
| CCOC(=O)N1CCC(NC(=O)CCN2C(=O)COc3ccccc32)CC1 | 100 | 106% (inactive) | 100% (inactive) | 100% (inactive) | 84.1% (inactive) | 6.63% (inactive) | 77.5 | 84.1 | 0% (inactive) | -6.17% (inactive) |
